What was measured:
Rat [1] = assay: concentration in liver after dosing; conditions: 1 h; dosed: Fluorotelomer alcohol 8+2; 80 mg/kg; oral; Female; Harlan Sprague Dawley
Rat [2] = assay: concentration in kidney after dosing; conditions: 3 h; dosed: Fluorotelomer alcohol 8+2; 24 mg/kg; oral; Male; Harlan Sprague Dawley
Rat [3] = assay: concentration in kidney after dosing; conditions: 1 h; dosed: Fluorotelomer alcohol 8+2; 80 mg/kg; oral; Female; Harlan Sprague Dawley
Rat [4] = assay: concentration in plasma after dosing; conditions: dosed: Fluorotelomer alcohol 8+2, 12 mg/kg, oral, Male, Harlan Sprague Dawley
Rat [5] = assay: concentration in plasma after dosing; conditions: 22 h; dosed: Primidone; 130 mg/kg; oral; Female; F344
Rat [6] = assay: concentration in plasma after dosing; conditions: 6 h; dosed: Primidone; 30 mg/kg; oral; Female; F344
Rat [7] = assay: concentration in plasma after dosing; conditions: 1.5 h; dosed: Primidone; 130 mg/kg; oral; Female; F344
Rat [8] = assay: concentration in plasma after dosing; conditions: dosed: Perfluorodecanoic acid, 2 mg/kg, oral, Male, Harlan Sprague Dawley
Rat [9] = assay: concentration in kidney after dosing; conditions: 1848 h; dosed: Perfluorodecanoic acid; 10 mg/kg; oral; Male; Harlan Sprague Dawley
Rat [10] = assay: concentration in plasma after dosing; conditions: dosed: Perfluorodecanoic acid, 2 mg/kg, iv, Male, F344
Rat [11] = assay: concentration in kidney after dosing; conditions: 24 h; dosed: Perfluorodecanoic acid; 10 mg/kg; oral; Male; Harlan Sprague Dawley
Rat [12] = assay: concentration in thymus after dosing; conditions: 5 h; dosed: Bis 2-Chloroethoxy Methane; 20 mg/kg; iv; Male; F344
Rat [13] = assay: concentration in thymus after dosing; conditions: 20 min; dosed: Bis 2-Chloroethoxy Methane; 20 mg/kg; iv; Male; F344
Rat [14] = assay: concentration in thymus after dosing; conditions: 1 h; dosed: Bis 2-Chloroethoxy Methane; 20 mg/kg; iv; Male; F344
Rat [15] = assay: concentration in thymus after dosing; conditions: 20 min; dosed: Bis 2-Chloroethoxy Methane; 20 mg/kg; iv; Female; F344
Rat [16] = assay: concentration in heart after dosing; conditions: 4 h; dosed: Bis 2-Chloroethoxy Methane; 20 mg/kg; iv; Male; F344
Rat [17] = assay: concentration in plasma after dosing; conditions: 40 min; dosed: dichloroacetic acid; 40 mg/kg; oral; Female; Harlan Sprague Dawley
Rat [18] = assay: concentration in plasma after dosing; conditions: 20 min; dosed: dichloroacetic acid; 10 mg/kg; iv; Male; F344
Rat [19] = assay: concentration in plasma after dosing; conditions: 2 h; dosed: Wyeth-14643; 2.0 mg/kg; oral; Male; Sprague-Dawley
Rat [20] = assay: concentration in plasma after dosing; conditions: dosed: Wyeth-14643, 1.0 mg/kg, oral, Male, Sprague-Dawley
Rat [21] = assay: concentration in plasma after dosing; conditions: dosed: Wyeth-14643, 2.0 mg/kg, oral, Male, Sprague-Dawley
Rat [22] = assay: concentration in plasma after dosing; conditions: dosed: Wyeth-14643, 5.0 mg/kg, oral, Male, Sprague-Dawley
Rat [23] = assay: concentration in plasma after dosing; conditions: 3 h; dosed: Thiodiglycolic Acid; 20 mg/kg; iv; Female; Harlan Sprague Dawley
Rat [24] = assay: concentration in liver after dosing; conditions: 20 min; dosed: Thiodiglycolic Acid; 20 mg/kg; iv; Female; Harlan Sprague Dawley
Rat [25] = assay: concentration in heart after dosing; conditions: 1 h; dosed: Thiodiglycolic Acid; 20 mg/kg; iv; Male; Harlan Sprague Dawley
Rat [26] = assay: concentration in liver after dosing; conditions: 1 h; dosed: Thiodiglycolic Acid; 20 mg/kg; iv; Male; Harlan Sprague Dawley
Rat [27] = assay: concentration in thymus after dosing; conditions: 4 h; dosed: Thiodiglycolic Acid; 20 mg/kg; iv; Female; Harlan Sprague Dawley
Rat [28] = assay: concentration in liver after dosing; conditions: 4 h; dosed: Thiodiglycolic Acid; 20 mg/kg; iv; Female; Harlan Sprague Dawley
Rat [29] = assay: concentration in liver after dosing; conditions: 4 h; dosed: Thiodiglycolic Acid; 20 mg/kg; iv; Female; Harlan Sprague Dawley; remark: listed apart in the source
Rat [30] = assay: concentration in liver after dosing; conditions: 8 h; dosed: Thiodiglycolic Acid; 20 mg/kg; iv; Female; Harlan Sprague Dawley
Rat [31] = assay: concentration in liver after dosing; conditions: 10 min; dosed: Thiodiglycolic Acid; 20 mg/kg; iv; Male; F344
Rat [32] = assay: concentration in heart after dosing; conditions: 4 h; dosed: Thiodiglycolic Acid; 20 mg/kg; iv; Female; Harlan Sprague Dawley
Rat [33] = assay: concentration in plasma after dosing; conditions: 10 min; dosed: Di-n-butyl phthalate; 20 mg/kg; iv; Male; Sprague-Dawley
Rat [34] = assay: concentration in plasma after dosing; conditions: 1 h; dosed: Di-n-butyl phthalate; 100 mg/kg; oral; Male; Sprague-Dawley
Rat [35] = assay: concentration in plasma after dosing; conditions: 5 min; dosed: Di-n-butyl phthalate; 100 mg/kg; oral; Male; Sprague-Dawley
Rat [36] = assay: concentration in plasma after dosing; conditions: 4 h; dosed: Di-n-butyl phthalate; 20 mg/kg; iv; Male; Sprague-Dawley
dog = conditions: dosed: tetrachloroethylene, 72 ppm, inhalation, duration: 4 hr, male, beagle
In short: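 A PubMed search, classifier screening and manual review identified published in vivo toxicokinetic studies, which together with two structured collections supplied concentration-versus-time and amount-versus-time points. Points were mostly digitised from plot screenshots with WebPlotDigitizer, otherwise copied from tables. Dose, route, subject details and medium were hand-curated from each paper, and sampling and analytical methods are those of the sources, often unreported.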

Structure (SMILES): OCCC(F)(F)C(F)(F)C(F)(F)C(F)(F)C(F)(F)C(F)(F)C(F)(F)C(F)(F)F [Fluorotelomer alcohol 8+2]
- concentration in liver (Rat [1]): 5950 ng/g
- concentration in kidney (Rat [2]): 631 ng/g
- concentration in kidney (Rat [3]): 1950 ng/g
- concentration in plasma (Rat [4]; 0.5 h): 374 ng/mL
- concentration in plasma (Rat [4]; 9 h): 12.8 ng/mL

Structure (SMILES): CCC1(c2ccccc2)C(=O)NC(=O)NC1=O [Phenobarbital]
- concentration in plasma (Rat [5]): 2490 ng/mL
- concentration in plasma (Rat [6]): 990 ng/mL
- concentration in plasma (Rat [7]): 990 ng/mL

Structure (SMILES): O=C(O)C(F)(F)C(F)(F)C(F)(F)C(F)(F)C(F)(F)C(F)(F)C(F)(F)C(F)(F)C(F)(F)F [Perfluorodecanoic acid]
- concentration in plasma (Rat [8]; 1 h): 4920 ng/mL
- concentration in plasma (Rat [8]; 192 h): 5100 ng/mL
- concentration in plasma (Rat [8]; 2520 h): 882 ng/mL
- concentration in kidney (Rat [9]): 6050 ng/g
- concentration in plasma (Rat [10]; 1 h): 6520 ng/mL
- concentration in plasma (Rat [10]; 528 h): 4120 ng/mL
- concentration in plasma (Rat [10]; 3360 h): 71.5 ng/mL
- concentration in kidney (Rat [11]): 29300 ng/g

Structure (SMILES): ClCCOCOCCCl [Bis 2-Chloroethoxy Methane]
- concentration in thymus (Rat [12]): 49 ng/g
- concentration in thymus (Rat [13]): 25400 ng/g
- concentration in thymus (Rat [14]): 7380 ng/g
- concentration in thymus (Rat [15]): 16300 ng/g
- concentration in heart (Rat [16]): 112 ng/g

Structure (SMILES): O=C(O)C(Cl)Cl [dichloroacetic acid]
- concentration in plasma (Rat [17]): 10600 ng/mL
- concentration in plasma (Rat [18]): 2320 ng/mL

Structure (SMILES): Cc1cccc(Nc2cc(Cl)nc(SCC(=O)O)n2)c1C
- concentration in plasma (Rat [19]): 925 ng/mL
- concentration in plasma (Rat [20]; 0.5 h): 1180 ng/mL
- concentration in plasma (Rat [20]; 6 h): 202 ng/mL
- concentration in plasma (Rat [21]; 1 h): 904 ng/mL
- concentration in plasma (Rat [21]; 6 h): 200 ng/mL
- concentration in plasma (Rat [22]; 2 h): 1920 ng/mL
- concentration in plasma (Rat [22]; 6 h): 999 ng/mL

Structure (SMILES): O=C(O)CSCC(=O)O [Thiodiglycolic Acid]
- concentration in plasma (Rat [23]): 535 ng/mL
- concentration in liver (Rat [24]): 91400 ng/g
- concentration in heart (Rat [25]): 1520 ng/g
- concentration in liver (Rat [26]): 126000 ng/g
- concentration in thymus (Rat [27]): 637 ng/g
- concentration in liver (Rat [28]): 7460 ng/g
- concentration in liver (Rat [29]): 3490 ng/g
- concentration in liver (Rat [30]): 29000 ng/g
- concentration in liver (Rat [31]): 160000 ng/g
- concentration in heart (Rat [32]): 620 ng/g

Structure (SMILES): CCCCOC(=O)c1ccccc1C(=O)O [Mono-n-butyl phthalate]
- concentration in plasma (Rat [33]): 31200 ng/mL
- concentration in plasma (Rat [34]): 14900 ng/mL
- concentration in plasma (Rat [35]): 1430 ng/mL
- concentration in plasma (Rat [36]): 678 ng/mL

Structure (SMILES): O=C(O)C(Cl)(Cl)Cl [trichloroacetic acid]
- amount in urine after dosing (dog; 22 h): 4.04 mg
- amount in urine after dosing (dog; 46 h): 1.08 mg
- amount in urine after dosing (dog; 70 h): 1.11 mg

Reference: EPA's CvTdb concentration-time database
